The values below come from ChEMBL document CHEMBL3352568, “Synthesis and evaluation of in vitro antimycobacterial activity of novel 1H-benzo[d]imidazole derivatives and analogues” (Eur J Med Chem, 2015).

Molecules are shown by their SMILES. Converted amounts (≈) assume the structure as drawn.

For the experiment, the system named is Mycobacterium tuberculosis variant bovis. The experiment in a line: Antimicrobial activity against Mycobacterium bovis by two-fold serial dilution method. The experiment is classed as functional. The method in brief:
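Classical test-tube successive two-fold dilution in Youmans' modification of Proskauer and Beck liquid medium with 10% bovine serum. Inocula from 14-day-old cultures. Compounds dissolved in ethylene glycol (stock 10 mg/mL), diluted in medium to 0.75–100 µg/mL. Incubated at 37 °C. MIC is the lowest concentration inhibiting growth relative to a compound-free control.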
`Cc1ccc2[nH]c(CCC3CCCCC3)nc2c1` returned a minimal inhibitory concentration (MIC) of 12.5 µg/mL (≈ 51.6 µM).
The same measure for `Fc1ccc2[nH]c(CCC3CCCCC3)nc2c1`: 3.1 µg/mL (≈ 12.6 µM); for `Clc1ccc2[nH]c(CCC3CCCCC3)nc2c1`: 0.75 µg/mL (≈ 2.85 µM).
Under `Brc1ccc2[nH]c(CCC3CCCCC3)nc2c1` stands 0.75 µg/mL (≈ 2.44 µM); under `O=[N+]([O-])c1ccc2[nH]c(CCC3CCCCC3)nc2c1`, 3.1 µg/mL (≈ 11.3 µM).
The same measure for `Cc1cc2nc(CCC3CCCCC3)[nH]c2cc1C`: 0.75 µg/mL (≈ 2.93 µM); for `Clc1cc2nc(CCC3CCCCC3)[nH]c2cc1Cl`: 1.5 µg/mL (≈ 5.05 µM).
`Fc1ccc2[nH]c(CCCC3CCCCC3)nc2c1` displayed an MIC of 6.2 µg/mL (≈ 23.8 µM).
Regarding `Clc1cc2nc(CCCC3CCCCC3)[nH]c2cc1Cl`, the MIC stood at 25 µg/mL (≈ 80.3 µM). Against the preceding compound, the MIC is about 4-fold higher.
Turning to `Cc1ccc2[nH]c(CCCc3ccccc3)nc2c1`, inhibition of growth (MIC) required 25 µg/mL (≈ 99.9 µM).
The same measure for `Cc1cc2nc(CCCc3ccccc3)[nH]c2cc1C`: 6.2 µg/mL (≈ 23.5 µM); for `Clc1cc2nc(CCCc3ccccc3)[nH]c2cc1Cl`: 3.1 µg/mL (≈ 10.2 µM); for `Cc1ccc2[nH]c(-c3cc(-c4ccccc4)ccn3)nc2c1`: 25 µg/mL (≈ 87.6 µM).

As a reminder, the MIC is the lowest concentration found to suppress growth.
